Laboratory results reported in ChEMBL document CHEMBL1157667, “Synthesis of glycyrrhetinic acid derivatives for the treatment of metabolic diseases” (Bioorg Med Chem, 2010).

What was measured:
[1] = molecular target: 11-beta-hydroxysteroid dehydrogenase 1 (Homo sapiens) (UniProt P28845); assay: Inhibition of human recombinant 11beta-HSD1 expressed in HEK293 cells assessed as conversion of [1,2-3H]cortisone to cortisol at 1 uM after 10 mins by scintillation counting; format: cell-based
In short: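 Lysates of HEK-293 cells (no endogenous 11β-HSD) expressing recombinant human 11β-HSD1. Reduction of [1,2-3H]cortisone to cortisol was run for 10 min at 37 °C with 200 nM cortisone (final) and NADPH as cofactor; solvent ≤0.1%. Reactions were stopped with methanol containing 2 mM unlabeled cortisone and cortisol. Steroids were separated by TLC and counted by scintillation. Three independent experiments.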

[2] = molecular target: 11-beta-hydroxysteroid dehydrogenase 1 (Rattus norvegicus, UniProt P16232); assay: Inhibition of 11beta-HSD1 in rat liver assessed as cortisone level; format: tissue-based
11-beta-hydroxysteroid dehydrogenase 1, sequence (P16232 whole entry): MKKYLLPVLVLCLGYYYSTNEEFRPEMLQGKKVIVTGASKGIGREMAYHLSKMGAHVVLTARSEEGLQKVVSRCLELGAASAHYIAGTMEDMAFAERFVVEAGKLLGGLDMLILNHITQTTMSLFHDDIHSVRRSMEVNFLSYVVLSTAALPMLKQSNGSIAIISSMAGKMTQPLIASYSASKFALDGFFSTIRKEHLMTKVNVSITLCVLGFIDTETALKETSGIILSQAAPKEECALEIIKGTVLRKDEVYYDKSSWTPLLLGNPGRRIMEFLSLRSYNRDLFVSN

11-beta-hydroxysteroid dehydrogenase 1 (Homo sapiens), sequence (P28845 whole entry, looked up): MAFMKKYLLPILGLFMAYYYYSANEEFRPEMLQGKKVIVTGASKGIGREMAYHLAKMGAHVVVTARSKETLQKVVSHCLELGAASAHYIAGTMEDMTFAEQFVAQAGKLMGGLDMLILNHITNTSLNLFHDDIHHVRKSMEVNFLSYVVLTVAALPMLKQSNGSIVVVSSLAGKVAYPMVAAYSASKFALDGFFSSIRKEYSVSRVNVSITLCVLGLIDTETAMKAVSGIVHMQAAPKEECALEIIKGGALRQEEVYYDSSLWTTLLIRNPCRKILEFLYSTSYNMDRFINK

CC1(C)[C@@H](OP(=O)(O)O)CC[C@]2(C)[C@H]3C(=O)C=C4[C@@H]5C[C@@](C)(C(=O)O)CC[C@]5(C)CC[C@@]4(C)[C@]3(C)CC[C@@H]12
inhibition [1]: 86%

CN(C)CCNC(=O)[C@@]1(C)CC[C@]2(C)CC[C@]3(C)C(=CC(=O)[C@@H]4[C@@]5(C)CC[C@H](O)C(C)(C)[C@@H]5CC[C@]43C)[C@@H]2C1
inhibition [1]: 36%

CC(=O)O[C@H]1CC[C@]2(C)[C@H]3C(=O)C=C4[C@@H]5C[C@@](C)(C=NO)CC[C@]5(C)CC[C@@]4(C)[C@]3(C)CC[C@H]2C1(C)C
inhibition [1]: 43.3%

CC1(C)[C@@H](OC(=O)CCC(=O)O)CC[C@]2(C)[C@H]3C(=O)C=C4[C@@H]5C[C@@](C)(C(=O)O)CC[C@]5(C)CC[C@@]4(C)[C@]3(C)CC[C@@H]12
inhibition [1]: 87.7%

CC1(C)[C@@H](O[C@H]2O[C@H](C(=O)O)[C@@H](O)[C@H](O)[C@H]2O[C@@H]2O[C@H](C(=O)O)[C@@H](O)[C@H](O)[C@H]2O)CC[C@]2(C)[C@H]3C(=O)C=C4[C@@H]5C[C@@](C)(C(=O)O)CC[C@]5(C)CC[C@@]4(C)[C@]3(C)CC[C@@H]12
inhibition [1]: 63.2%

CC1(C)[C@@H](O)CC[C@]2(C)[C@H]3C(=O)C=C4[C@@H]5C[C@@](C)(C(=O)NCC(=O)O)CC[C@]5(C)CC[C@@]4(C)[C@]3(C)CC[C@@H]12
inhibition [1]: 2.7%

CC1(C)[C@H](O)CC[C@]2(C)[C@H]3C(=O)C=C4[C@@H]5C[C@@](C)(C(=O)O)CC[C@]5(C)CC[C@@]4(C)[C@]3(C)CC[C@@H]12
inhibition [1]: 97.4%

CC1(C)[C@@H](O)CC[C@]2(C)[C@H]3C(=O)C=C4[C@@H]5C[C@@](C)(C(=O)NCCO)CC[C@]5(C)CC[C@@]4(C)[C@]3(C)CC[C@@H]12
inhibition [1]: 2.9%

CON=C1CC[C@]2(C)[C@H]3C(=O)C=C4[C@@H]5C[C@@](C)(C(=O)O)CC[C@]5(C)CC[C@@]4(C)[C@]3(C)CC[C@H]2C1(C)C
inhibition [1]: 63.2%

CC(=O)O[C@H]1CC[C@]2(C)[C@H]3C(=O)C=C4[C@@H]5C[C@@](C)(C(=O)O)CC[C@]5(C)CC[C@@]4(C)[C@]3(C)CC[C@H]2C1(C)C
inhibition [1]: 47.1%

CCNC(=O)N(CCCN(C)C)C(=O)[C@@]1(C)CC[C@]2(C)CC[C@]3(C)C(=CC(=O)[C@@H]4[C@@]5(C)CC[C@H](O)C(C)(C)[C@@H]5CC[C@]43C)[C@@H]2C1
inhibition [1]: 32.5%

C=CCNC(=O)[C@@]1(C)CC[C@]2(C)CC[C@]3(C)C(=CC(=O)[C@@H]4[C@@]5(C)CC[C@H](O)C(C)(C)[C@@H]5CC[C@]43C)[C@@H]2C1
inhibition [1]: 6.2%

CC1(C)C(=O)CC[C@]2(C)[C@H]3C(=O)C=C4[C@@H]5C[C@@](C)(C(=O)O)CC[C@]5(C)CC[C@@]4(C)[C@]3(C)CC[C@@H]12
inhibition [1]: 63.8%

C#CCNC(=O)[C@@]1(C)CC[C@]2(C)CC[C@]3(C)C(=CC(=O)[C@@H]4[C@@]5(C)CC[C@H](O)C(C)(C)[C@@H]5CC[C@]43C)[C@@H]2C1
inhibition [1]: 10.1%

CC1(C)[C@@H](O)CC[C@]2(C)[C@H]3C(=O)C=C4[C@@H]5C[C@@](C)(C(=O)O)CC[C@]5(C)CC[C@@]4(C)[C@]3(C)CC[C@@H]12 (stereo in doubt; 1) [ENOXOLONE]
IC50 [2]: 90 nM

CC1(C)[C@@H](O)CC[C@]2(C)[C@H]3C(=O)C=C4[C@@H]5C[C@@](C)(C(=O)O)CC[C@]5(C)CC[C@@]4(C)[C@]3(C)CC[C@@H]12 (stereo in doubt; 23)
inhibition [1]: 49.7%

CC1(C)[C@@H](O)CC[C@]2(C)[C@H]3C(=O)C=C4[C@@H]5C[C@@](C)(C(=O)O)CC[C@]5(C)CC[C@@]4(C)[C@]3(C)CC[C@@H]12 (stereo in doubt; 1)
inhibition [1]: 91.2%

CC(=O)O[C@H]1CC[C@]2(C)[C@H]3C(=O)C=C4[C@@H]5C[C@@](C)(C(=O)NN)CC[C@]5(C)CC[C@@]4(C)[C@]3(C)CC[C@H]2C1(C)C
inhibition [1]: 90.9%

CC1(C)[C@@H](O)CC[C@]2(C)[C@H]3C(=O)C=C4[C@@H]5C[C@@](C)(C(=O)N6CCC(C(=O)O)CC6)CC[C@]5(C)CC[C@@]4(C)[C@]3(C)CC[C@@H]12
inhibition [1]: 19.5%
